Assay outcomes from PubChem BioAssay.
UCH37 DUB inh: inhibitors of human UCH37 deubiquitinase, primary screen, biochemical, Ub-AMC cleavage, fluorescence | 0.33% of 330,000 active | inhibition, % (concentration not given with the values) | Ubiquitin carboxyl-terminal hydrolase isozyme L5 (Homo sapiens), Q9Y5K5 | purified proteasome/UCH37 | AID 588478, 2011;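 active = mean inhibition over replicate wells above about 20%, limit read from the data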;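 note: 0% = compound-free wells with enzyme and 100% = wells lacking proteasome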
Target sequence (Q9Y5K5 whole entry, looked up): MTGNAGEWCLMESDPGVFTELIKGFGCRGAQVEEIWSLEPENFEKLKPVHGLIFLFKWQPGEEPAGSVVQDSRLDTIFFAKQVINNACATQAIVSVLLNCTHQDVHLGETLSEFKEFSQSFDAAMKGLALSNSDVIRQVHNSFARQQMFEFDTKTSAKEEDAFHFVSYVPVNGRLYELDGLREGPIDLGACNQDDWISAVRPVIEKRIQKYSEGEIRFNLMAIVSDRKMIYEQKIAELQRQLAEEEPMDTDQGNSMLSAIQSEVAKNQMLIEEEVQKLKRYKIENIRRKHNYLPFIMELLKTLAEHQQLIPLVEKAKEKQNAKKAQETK
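assay system = human UCH37 enzyme supplied as purified proteasome complex | amount = proteasome at 0.15 nM in the dispensed enzyme solution | schedule = 30 min compound-proteasome preincubation then 25 min substrate reaction, room temperature | measured by = fluorescence, ex 355 nm, em 460 nm | benchmarks = no-proteasome wells (full inhibition) and compound-free wells (no inhibition)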
Beta2AR agonist: beta2AR agonists driving receptor internalization, primary screen, cell-based, FAP fluorogen, flow cytometry; AID 504454, 2011; Beta-2 adrenergic receptor (Homo sapiens), P07550; response, % (no concentration beside the values); Am2.2-beta2AR cells; 0.43% of 340,000 active;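 active = response above a set limit, near 3 SD of response in nonfluorescent compounds, cut at about 42% in these data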
Target sequence (P07550 whole entry, looked up): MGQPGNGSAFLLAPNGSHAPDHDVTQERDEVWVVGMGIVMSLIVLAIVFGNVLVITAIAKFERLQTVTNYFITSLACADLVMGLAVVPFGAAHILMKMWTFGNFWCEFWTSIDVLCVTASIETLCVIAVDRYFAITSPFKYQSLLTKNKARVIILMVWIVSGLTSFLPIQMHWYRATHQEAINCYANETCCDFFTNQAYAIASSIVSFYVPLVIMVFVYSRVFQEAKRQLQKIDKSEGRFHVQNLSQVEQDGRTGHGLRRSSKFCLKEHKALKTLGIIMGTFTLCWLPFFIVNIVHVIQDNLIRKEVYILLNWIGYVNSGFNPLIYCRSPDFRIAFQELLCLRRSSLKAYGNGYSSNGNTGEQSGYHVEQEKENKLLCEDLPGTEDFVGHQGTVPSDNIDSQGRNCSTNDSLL
HKDC1 inh: HKDC1 hexokinase inhibitors, primary screen, biochemical, fluorescence, uHTS | 0.16% of 340,000 active | recombinant HKDC1, G6PDH/diaphorase resazurin coupled fluorescence | Q2TB90 | inhibition, % at 20 µM;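 active = inhibition above about 35% when tested at 20 µM, limit read from the data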;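 note: plate controls were DMSO wells with enzyme for no effect and DMSO wells lacking enzyme for full effect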
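Material – in-house recombinant HK5 (HKDC1) enzyme · Quantity – HKDC1 at 5 µg/mL · Buffer or medium – pH 8.0 Tris buffer with 10 mM MgCl2 · Reagent – glucose with 1 mM ATP · Dosing – single 20 µM dose · Times – reaction time 90 min, room temperature, protected from light · Technique – resorufin fluorescence at 613 nm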
PfG6PD inh: PfG6PD enzyme inhibitors, primary screen, biochemical, fluorescence intensity, uHTS. 0.78% of 350,000 active. glucose-6-phosphate dehydrogenase-6-phosphogluconolactonase (Plasmodium falciparum 3D7). PfGluPho enzyme, NADPH resazurin-diaphorase fluorescence. inhibition, % at 20 µM. AID 504690, 2011;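 active = inhibition reaching at least a set limit at 20 µM in the primary screen, cut at about 59% in these data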;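 note: 0% = DMSO wells with substrate and 100% = DMSO wells lacking glucose-6-phosphate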
H9c2 protect: cardioprotection against H2O2-induced cell death, primary screen, uHTS, H9c2 cells, ATPLite luminescence; H9c2 cardiomyocytes, H2O2 injury protection, 2 h; protection from H2O2 cell death, % at 20 µM; 0.63% of 360,000 active; AID 588492, 2011;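 active = compounds giving at least 50% protection of heart cells from peroxide-induced death in the single-dose screen, raw or plate-pattern-corrected value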;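 note: 0% = DMSO wells with peroxide and 100% = DMSO wells without peroxide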
aDG glyco up: activators of alpha-DG glycosylation, primary screen, uHTS, Pro5-aDG cells, AlphaScreen; alpha-DG glycosylation AlphaScreen (IIH6); 0% Pro5, 100% B10-LARGE cell signal; activation, % at 10 µM; 0.22% of 360,000 active;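 active = activation of at least 8% versus controls, or a plate z-score of at least 8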;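 note: Pro5 are CHO cells carrying HIG-tagged alpha-DG that lacks glycosylation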
HKDC1 act conf: HKDC1 hexokinase activators, confirmation, biochemical, single concentration | shares compounds with HKDC1 inh | inhibition, % at 20 µM | recombinant HKDC1, G6PDH/diaphorase resazurin fluorescence; stronger effect = lower value | 14% of 740 active;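 active = inhibition at or below a set negative limit, negative inhibition meaning the enzyme was activated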
B2AR ag CP1: beta2AR agonists via receptor internalization, confirmation, cell-based, FAP fluorogen, flow cytometry, single point, cherry pick 1 | 25% of 1,100 active | percent response (surface receptor), % at 10 µM | Am2.2-beta2AR cells, FAP surface receptor; stronger effect = lower value | shares compounds with Beta2AR agonist;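 active = surface receptor percent response at or below 58%, roughly 3 SD from nonfluorescent compounds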
FAP fluor counter: flagged in Am2.2 fluorescence counterscreen for beta-2AR agonists; 1,100 tested, under 10 active; calls only at 10 µM; shares compounds with Beta2AR agonist; AID 588765; Am2.2 cells, FAP fluorogen flow cytometry; stronger effect = lower value;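 active = percent response below a set limit in fluorescence channel 1 and below 50% in channel 8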
The depositor's hits bear a star; i = inactive; nt = no result shown. In the library only some 2.1% were active in any assay of this set; here they are far more common.

SMILES | UCH37 DUB inh | Beta2AR agonist | HKDC1 inh | PfG6PD inh | H9c2 protect | aDG glyco up | HKDC1 act conf | others
CC(C)(C)n1nnnc1C(c1cc2ccccc2o1)N1CCC2(CC1)C(=O)NCN2c1ccccc1 (configuration not stated) | nt | nt | nt | nt | 21 | 0 | nt
CNC(=O)ON=C(N)Cc1csc2ccc(Cl)cc12 | 3 | nt | nt | nt | nt | nt | nt
COc1cc(O)cc2c1cc([N+](=O)[O-])c1c(C(=O)O)cc3c(c12)OCO3 | 4 | -1 | 36* | 42 | 1 | 0 | 33
N#Cc1c(N=CC2C(=O)NC(=S)NC2=O)sc2c1CCCC2 | 12 | nt | nt | nt | nt | nt | nt
CC(=O)c1ccc(N2CCN(C(=O)CN3C(=O)NC4(CCCCC4)C3=O)CC2)c(F)c1 | 8 | 5 | -2 | -18 | 4 | 0 | nt
CCOc1cc(C=C2C(=O)NC(=S)NC2=O)ccc1O | 7 | 6 | 2 | 17 | 1 | 0 | nt
COc1cc(C=NNC(=O)CN2CC(c3ccccc3)CC2=O)ccc1OC(=O)N(C)C (configuration not stated) | 4 | nt | nt | nt | nt | nt | nt
C/C1=C\[C@@H](C)C/C=C/[C@H]2[C@@H]3O[C@]3(C)[C@@H](C)[C@H]3[C@H](Cc4c[nH]c5ccccc45)NC(=O)[C@]32C(=O)/C=C/C(=O)[C@@H]1O | nt | 72* | 2 | 18 | -16 | 0 | nt
Cc1ccccc1N1C(=O)NC(=O)/C(=C\c2ccc3c(c2)CCCN3Cc2ccccc2)C1=O | 5 | 13 | 35* | 16 | 6 | 0 | 13
COc1ccccc1N1C(=O)NC(=O)/C(=C\c2cnn(-c3ccccc3)c2)C1=O | 7 | 24 | 1 | 11 | -9 | 0 | nt
COc1ccc2c(c1)[C@]13CCCC[C@@H]1[C@H](C2)N(C)CC3 | 4 | nt | nt | nt | nt | nt | nt
CC(=O)O[C@@H]1C=C[C@](C)(O)C[C@@H](C)CC=C[C@H]2[C@H](O)C(C)=C(C)[C@H]3[C@H](Cc4ccccc4)NC(=O)[C@@]123 | 3 | nt | nt | nt | nt | nt | nt
CCOC(=O)c1c(-n2c(C)cc(C=C3C(=O)NC(=S)NC3=O)c2C)sc2c1CCCC2 | 7 | 13 | 59* | -39 | -12 | 0 | 61
Cc1ccc(OCCn2cc(/C=C(\C#N)C(=O)NCC3CCCO3)c3ccccc32)cc1C (configuration not stated) | -1 | -5 | -1 | 12 | 0 | 0 | nt
O=c1[nH]c(=O)n(-c2cccc(F)c2)c(O)c1/C=C1\C=Nc2ccccc21 | 2 | 44* | 3 | 21 | 7 | 0 | nt
COc1cc(C(=O)NN=CC23CC[C@@H](O)CC2(O)CC[C@@H]2[C@@H]3CCC3(C)C(C4=CC(=O)OC4)CCC23O)ccc1O (some centres not stated) | 3 | nt | nt | nt | nt | nt | nt
Cc1ccc(N2C(=O)NC(=O)/C(=C\c3cc(C)n(-c4sc5c(c4C#N)CCCC5)c3C)C2=O)cc1 | 7 | 33 | 66* | 22 | -9 | 1 | 77
CC1=C[C@@H](C)CC=C[C@H]2[C@@H]3O[C@]3(C)[C@@H](C)[C@H]3[C@H](Cc4c[nH]c5ccccc45)NC(=O)[C@]32C(=O)C=CC(=O)[C@@H]1O | 1 | nt | nt | nt | nt | nt | nt
O=C1NC(=S)NC(=O)C1=Cc1ccc2c(c1)CCN2CCCCl | 7 | 15 | 59* | 13 | 8 | 0 | 10
COC(=O)C1=C(c2ccc(OC(F)(F)F)cc2)C[C@@H]2CC[C@H]1N2C(=O)NCCNC(C)=O | 0 | 3 | -7 | -7 | 2 | 0 | nt
Cc1ccc(C2N3CCCN23)cc1 (configuration not stated) | 2 | 2 | 1 | 20 | 0 | 0 | nt
CC1CCC(C)(NS(=O)(=O)OCC(Cl)(Cl)Cl)CC1 (configuration not stated) | -3 | -7 | 38* | 3 | -6 | 0 | -30
CC[C@H](C)/C=C(C)/C=C/C1=CC2=C(Cl)C(=O)[C@](C)(OC(C)=O)C(=O)C2=CO1 | 16 | 8 | 59* | 18 | 0 | 0 | 36
CC12CN3CCN(CC(C3)C1=NNC(N)=O)C2 | 3 | nt | nt | nt | nt | nt | nt
Nc1c(Br)cc2c3c(cccc13)-c1ccccc1-2 | -6 | nt | 70* | 125* | nt | nt | 51
SMILES | UCH37 DUB inh | Beta2AR agonist | HKDC1 inh | PfG6PD inh | H9c2 protect | aDG glyco up | HKDC1 act conf | others
CC(NCc1ccccc1C(F)(F)F)C(O)c1ccccc1 (configuration not stated) | 1 | -2 | -2 | 12 | 4 | 0 | nt | B2AR ag CP1=102;FAP fluor counter=i
CCN1C(=O)NC(=O)/C(=C/c2cc(C)n(-c3sc(C)c(C)c3C#N)c2C)C1=O | 0 | 5 | 7 | 11 | 2 | 0 | nt
O=C1NC(=O)N(Cc2ccc(F)cc2)C(=O)/C1=C\c1ccc(N2CCCC2)cc1 | 4 | 14 | 25 | 3 | 1 | 0 | nt
CC(=NNC(=S)N1CC2CCC(CC2)C1)c1nccs1 | nt | -3 | -43 | 29 | 24 | -1 | -42*
Cc1cccc2c1=NC(=O)/C(=C/c1c(O)[nH]c(=O)[nH]c1=O)C=2 | 4 | 5 | -8 | 23 | 43 | 0 | nt
COc1cc(C=NNC(=O)Cn2c([N+](=O)[O-])cnc2C)ccc1OC(=O)N(C)C | 3 | nt | nt | nt | nt | nt | nt
CCN(CC)CCCNC(=O)c1c(O)c2ccccc2n(Cc2ccccc2)c1=O | -2 | 17 | 83* | 40 | 29 | 1 | -37*
COc1ccccc1/C=C1/C(=NO)C2CCN1CC2 | 4 | nt | nt | nt | nt | nt | nt
O=c1nc(/C=C/c2ccc(Cl)cc2Cl)cc(C(F)(F)F)[nH]1 | 9 | 10 | 35* | -6 | -8 | 0 | 6
COc1cc(C=NNP(=S)(c2ccccc2)c2ccccc2)ccc1O | 2 | nt | nt | nt | nt | nt | nt
O=c1[nH]c(=S)[nH]c(O)c1/C=C1/C=c2ccccc2=N1 | 3 | 52* | 7 | 22 | 0 | 0 | nt
Brc1ccc(C2N3CCCN23)cc1 (configuration not stated) | 2 | -3 | -79 | -6 | -3 | 0 | -23
COc1ccc(N2C(=O)NC(=O)/C(=C\c3ccc([N+](=O)[O-])s3)C2=O)cc1 | 9 | 10 | 6 | 63* | 0 | 0 | nt
